The target of assay [1] is Sodium-dependent serotonin transporter (Rattus norvegicus, UniProt P31652). The assay can be described thus: Inhibition of [3H]5HT uptake in SERT in rat cerebral cortex. Format: tissue-based. Put shortly: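 Rat cerebral cortex; [3H]5-HT accumulation measured. Nonspecific uptake defined with 10 uM citalopram. Compounds dissolved in DMSO, final 0.5% DMSO. At least five triplicate concentrations spaced around IC50. Nonlinear fit, with Ki by Cheng-Prusoff. Mean ± SEM of 3–8 independent experiments in triplicate.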
Chain of Sodium-dependent serotonin transporter (P31652 whole entry): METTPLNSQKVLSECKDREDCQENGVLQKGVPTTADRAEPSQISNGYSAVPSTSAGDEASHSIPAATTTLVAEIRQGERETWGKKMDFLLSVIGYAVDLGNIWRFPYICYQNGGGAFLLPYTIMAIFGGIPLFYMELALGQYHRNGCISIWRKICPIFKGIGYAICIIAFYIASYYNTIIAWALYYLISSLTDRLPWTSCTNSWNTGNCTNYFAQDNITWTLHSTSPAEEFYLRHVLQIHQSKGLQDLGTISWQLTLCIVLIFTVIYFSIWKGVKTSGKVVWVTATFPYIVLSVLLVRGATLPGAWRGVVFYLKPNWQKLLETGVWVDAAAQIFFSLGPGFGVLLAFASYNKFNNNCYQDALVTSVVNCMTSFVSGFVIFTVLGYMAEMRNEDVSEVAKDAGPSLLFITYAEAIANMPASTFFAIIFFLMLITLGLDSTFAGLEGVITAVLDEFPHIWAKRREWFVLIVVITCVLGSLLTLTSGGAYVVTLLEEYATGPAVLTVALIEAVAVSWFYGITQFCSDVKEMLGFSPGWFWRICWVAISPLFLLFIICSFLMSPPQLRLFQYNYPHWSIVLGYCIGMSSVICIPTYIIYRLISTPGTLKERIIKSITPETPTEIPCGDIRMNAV

Assay [2] deals with T1, Sodium-dependent dopamine transporter (Rattus norvegicus, UniProt P23977). Put plainly: Displacement of [3H]WIN-from DAT in rat striatum. A digest of the protocol:
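Compounds dissolved in DMSO, diluted in 10% DMSO, final 0.5% DMSO. At least five concentrations in triplicate spaced around IC50. IC50 from nonlinear curve fitting, converted to Ki by Cheng-Prusoff. Mean ± SEM of 3–8 independent experiments.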
On the technique in general: Displacement assays read how much labelled ligand stays bound in the presence of the test substance.

The species entered for assay [3] is Rattus norvegicus. The assay can be described thus: Ratio of Ki for SERT to Ki for DAT in rat brain. In kind it is tissue-based.
Assay [4] has as its target Sodium-dependent dopamine transporter (Rattus norvegicus) (UniProt P23977). Put plainly: Ratio of [3H]DA uptake to [3H]WIN-binding to DAT in rat brain. Format: tissue-based.
For assay [5], the species on record is Rattus norvegicus. Put plainly: Ratio of Ki for NET to Ki for DAT in rat brain. Format: tissue-based.
Assay [6] concerns the target Norepinephrine transporter (Rattus norvegicus, UniProt Q9WTR4). The assay can be described thus: Inhibition of [3H]NE uptake in NET in rat cerebral cortex. Format: tissue-based.
Assay [7] concerns the target T1, Sodium-dependent dopamine transporter. Put plainly: Inhibition of [3H]dopamine uptake in DAT in rat striatum. In kind it is tissue-based. Put shortly:
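Rat striatal tissue; [3H]DA accumulation measured. Nonspecific uptake defined with 100 uM cocaine. Compounds dissolved in DMSO, final 0.5% DMSO. At least five triplicate concentrations spaced around IC50. Nonlinear curve fit, with Ki from Cheng-Prusoff. Mean ± SEM of 3–8 independent experiments done in triplicate.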

Chain of Norepinephrine transporter (Q9WTR4 whole entry): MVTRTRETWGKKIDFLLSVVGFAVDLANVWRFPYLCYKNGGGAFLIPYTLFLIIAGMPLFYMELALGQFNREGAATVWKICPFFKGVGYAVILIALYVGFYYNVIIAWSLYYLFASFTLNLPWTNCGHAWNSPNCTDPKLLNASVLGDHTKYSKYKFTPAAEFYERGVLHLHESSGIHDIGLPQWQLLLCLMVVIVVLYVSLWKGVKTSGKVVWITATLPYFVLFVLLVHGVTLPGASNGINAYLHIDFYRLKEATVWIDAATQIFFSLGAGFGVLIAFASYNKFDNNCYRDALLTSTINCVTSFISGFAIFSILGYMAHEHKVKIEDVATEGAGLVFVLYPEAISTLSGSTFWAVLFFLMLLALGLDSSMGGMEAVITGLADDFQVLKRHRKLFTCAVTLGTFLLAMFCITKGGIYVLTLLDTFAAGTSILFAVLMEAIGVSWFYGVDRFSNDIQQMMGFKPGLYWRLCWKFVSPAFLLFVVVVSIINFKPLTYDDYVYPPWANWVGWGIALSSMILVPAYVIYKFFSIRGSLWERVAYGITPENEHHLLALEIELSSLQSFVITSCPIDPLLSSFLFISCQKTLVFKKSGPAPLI
T1 sequence (P23977 whole entry): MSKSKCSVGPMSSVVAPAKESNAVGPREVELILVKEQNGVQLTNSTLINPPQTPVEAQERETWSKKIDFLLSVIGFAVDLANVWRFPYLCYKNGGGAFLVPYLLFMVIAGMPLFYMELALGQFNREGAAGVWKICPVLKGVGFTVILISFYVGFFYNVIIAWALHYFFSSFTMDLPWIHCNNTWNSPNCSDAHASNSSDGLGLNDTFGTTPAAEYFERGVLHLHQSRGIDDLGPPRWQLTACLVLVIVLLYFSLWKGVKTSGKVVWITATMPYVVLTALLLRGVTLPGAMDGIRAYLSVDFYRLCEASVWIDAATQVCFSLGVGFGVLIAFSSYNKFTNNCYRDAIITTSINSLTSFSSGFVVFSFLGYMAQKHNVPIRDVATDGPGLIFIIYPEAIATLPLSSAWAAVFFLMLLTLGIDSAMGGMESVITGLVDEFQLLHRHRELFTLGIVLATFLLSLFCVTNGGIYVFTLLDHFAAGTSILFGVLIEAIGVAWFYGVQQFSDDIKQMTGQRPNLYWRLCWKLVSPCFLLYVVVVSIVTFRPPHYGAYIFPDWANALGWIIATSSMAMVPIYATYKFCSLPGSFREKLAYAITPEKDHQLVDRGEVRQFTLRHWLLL
Chain of Sodium-dependent dopamine transporter (Rattus norvegicus) (P23977 whole entry): as above

As usually defined, the Ki is the equilibrium dissociation constant of an inhibitor or competing ligand from its target. Low values mean higher affinity, high ones lower affinity. As to `O[C@H](CCN1CCN2C[C@@H]1CC[C@H]2C(c1ccccc1)c1ccccc1)c1ccc(F)cc1`, the Ki amounted to 11900 nM in assay [1], 19.9 nM in assay [2], 388 nM in assay [6] and 41.8 nM in assay [7]. Further, the Ratio Ki is 284 in the assay filed under Rattus norvegicus [3], 2.1 in assay [4] and 9.2 in the assay filed under Rattus norvegicus [5].
`O[C@H](CN1CCN2C[C@@H]1CC[C@H]2C(c1ccccc1)c1ccccc1)c1ccc(F)cc1`: the Ki in assay [1] worked out at 7340 nM; in assay [2] it was 649 nM; in assay [6] it was 728 nM; in assay [7], 160 nM. Besides, the Ratio Ki came out at 45.9 in the assay listed under Rattus norvegicus [3], 0.24 in assay [4] and 4.5 in the assay filed under Rattus norvegicus [5].
As for `O[C@H](CN1CCN2C[C@@H]1CC[C@H]2C(c1ccccc1)c1ccccc1)c1ccccc1`, the Ki in assay [1] was 9510 nM; in assay [2], 1040 nM; in assay [6], 1730 nM; in assay [7] it was 266 nM. The Ratio Ki in the assay filed under Rattus norvegicus [3] came out at 35.7; in assay [4] it was 0.25; in the assay listed under Rattus norvegicus [5], 6.5.
Turning to `COc1ccc(CN2CCN3C[C@@H]2CC[C@H]3C(c2ccccc2)c2ccccc2)cc1`, the Ki turned out to be 22.5 nM in assay [2] and 18.4 nM in assay [7].
Regarding `O[C@@H](CCN1CCN2C[C@@H]1CC[C@H]2C(c1ccccc1)c1ccccc1)c1ccc(F)cc1`, the Ki in assay [1] was 1480 nM; in assay [2], 13.5 nM; in assay [6] it was 418 nM; in assay [7], 8.63 nM. The Ratio Ki in the assay listed under Rattus norvegicus [3] was 172; in assay [4] it was 0.63; in the assay listed under Rattus norvegicus [5], 48.4.
As to `O[C@@H](CN[C@H]1CC[C@@H](C(c2ccccc2)c2ccccc2)NC1)c1ccc(F)cc1`, the Ki stood at 2900 nM in assay [1] and 1440 nM in assay [6]. The Ratio Ki in the assay listed under Rattus norvegicus [3] was 12.2; in the assay listed under Rattus norvegicus [5] it was 6.
In the case of `O[C@H](CN[C@H]1CC[C@@H](C(c2ccccc2)c2ccccc2)NC1)Cc1ccccc1`, the inhibition constant (Ki) is 2600 nM in assay [1], 28.9 nM in assay [2] and 231 nM in assay [6]. Further, the Ratio Ki in the assay filed under Rattus norvegicus [3] is 103; in assay [4] it was 0.87; in the assay filed under Rattus norvegicus [5] it was 9.1.
Take `O[C@H](Cc1ccccc1)CN1CCN2C[C@@H]1CC[C@H]2C(c1ccccc1)c1ccccc1`: the Ki in assay [1] stood at 11200 nM; in assay [2], 148 nM; in assay [6], 730 nM; in assay [7] it was 82.9 nM. The Ratio Ki is 135 in the assay filed under Rattus norvegicus [3], 0.56 in assay [4] and 8.8 in the assay listed under Rattus norvegicus [5].
With `O[C@@H](CN1CCN2C[C@@H]1CC[C@H]2C(c1ccccc1)c1ccccc1)c1ccccc1`, the inhibition constant (Ki) in assay [1] worked out at 12900 nM; in assay [2], 228 nM; in assay [6], 954 nM; in assay [7], 204 nM. Besides, the Ratio Ki in the assay listed under Rattus norvegicus [3] was found to be 63.2; in assay [4], 0.89; in the assay listed under Rattus norvegicus [5] it was 4.6.
Take `O[C@@H](CN[C@H]1CC[C@@H](C(c2ccccc2)c2ccccc2)NC1)Cc1ccccc1`: the Ki in assay [1] was 1390 nM; in assay [6], 170 nM; in assay [7], 10.6 nM. In addition, the Ratio Ki in assay [4] worked out at 0.78.
For the compound `O[C@@H](Cc1ccccc1)CN1CCN2C[C@@H]1CC[C@H]2C(c1ccccc1)c1ccccc1`, the Ki in assay [1] was found to be 10300 nM; in assay [2], 47 nM; in assay [6], 259 nM; in assay [7], 16.8 nM. Also, the Ratio Ki in the assay listed under Rattus norvegicus [3] was 615; in assay [4], 0.35; in the assay listed under Rattus norvegicus [5] it was 15.4.
As for `O[C@@H](CN1CCN2C[C@@H]1CC[C@H]2C(c1ccccc1)c1ccccc1)c1ccc(F)cc1`, the Ki in assay [1] stood at 7410 nM; in assay [2], 142 nM; in assay [6], 319 nM; in assay [7], 66.5 nM. The Ratio Ki amounted to 111 in the assay filed under Rattus norvegicus [3], 0.46 in assay [4] and 4.7 in the assay listed under Rattus norvegicus [5].
Turning to `N#Cc1ccc(CN[C@H]2CC[C@@H](C(c3ccccc3)c3ccccc3)NC2)cc1`, the Ki in assay [2] was found to be 11.3 nM; in assay [7], 9.1 nM.

These data come from ChEMBL document CHEMBL1143997, “Further structural optimization of cis-(6-benzhydryl-piperidin-3-yl)-benzylamine and 1,4-diazabicyclo[3.3.1]nonane derivatives by introducing an exocyclic hydroxyl group: interaction with dopamine, serotonin, and norepinephrine transporters” (Bioorg Med Chem, 2008).
